Test results from article PMC5598146 (Toxicology Reports, 2015).
“Also recorded” adds a separate entry of the source.

How the values were obtained:
[1] = In vitro oxidative metabolism, human liver microsomes; type: in vitro ADME
Outline: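 Pooled mixed-gender liver microsomes (human or Sprague-Dawley rat) were incubated with test compound plus NADPH for 60 min at 37 °C, then quenched with acetonitrile. Controls: time-zero and 60-min incubations without NADPH, plus testosterone incubations to confirm microsomal activity. Metabolites were sought by LC/MS full-scan analysis with UV detection at 214, 240 and 254 nm.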

[2] = Pharmacokinetics and oral bioavailability in rats; type: in vivo, Sprague-Dawley rats; conditions: for half-life / bioavailability / clearance / Tmax: rat, plasma
[3] = Excretion in urine and feces of rats; type: in vivo, Sprague-Dawley rats; conditions: 10 mg/kg oral
[4] = system: S. typhimurium strains TA98 and TA100; assay: Abbreviated Ames; type: cell-based; conditions: plate incorporation, up to 5000 μg/plate, ±S9
Outline: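 Salmonella TA98 and TA100 plate-incorporation assay per OECD 471, run with and without rat liver S9. Test compound and its decarboxylated impurity were tested at concentrations up to and including 5000 µg/plate, with vehicle and positive controls. Revertant colony counts were compared with vehicle control, and bacterial toxicity was recorded.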

[5] = system: S. typhimurium strains TA98, TA100, TA1535, TA1537 and E. coli strain WP2 uvrA; assay: Bacterial reverse mutation test; type: cell-based, Escherichia coli; conditions: 51-5000 ug/plate, plate incorporation and pre-incubation, ±S9
[6] = system: human peripheral blood lymphocytes (HPBL); assay: In vitro chromosome aberration test; type: cell-based; conditions: 125-500 ug/mL, 3 h ±S9, 20 h -S9
Outline: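 Human peripheral blood lymphocytes were exposed to the sodium salt of the test compound (0–500 µg/mL) per OECD 473, with solvent and positive controls (mitomycin C −S9, cyclophosphamide +S9). Exposures: 3 h and 20 h without S9, and 3 h with S9 from phenobarbital/5,6-benzoflavone-induced male Sprague-Dawley rat liver. Structural and numerical aberrations were scored at 125, 250 and 500 µg/mL for each condition.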

Sprague-Dawley rats = assay: 28-Day dose-range finding toxicity study; type: in vivo, rat; conditions: 28 days
[7] = system: bred female Crl:CD(SD) rats; assay: Dose range-finding developmental toxicity study; type: in vivo, rat; conditions: 125, 250, 500, 1000 mg/kg/day oral gavage, gestation Days 6-20
[8] = system: bred female Crl:CD(SD) rats; assay: Definitive developmental toxicity study; type: in vivo, rat
Outline: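 Bred female Crl:CD(SD) rats, 25/group, dosed once daily by oral gavage at 0, 250, 500 or 1000 mg/kg/day from gestation Days 6 through 20. Laparohysterectomy on gestation Day 21. Uteri, placentae and ovaries were examined; viable and dead fetuses, early and late resorptions, implantations and corpora lutea were counted; gravid uterine weight, net body weight and fetal weights were recorded.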

In the case of `Cc1nc2cccc(OCC(C)(C)C(=O)NC(C)C)c2c(N)c1C(=O)O` [S9632, 4-amino-5-(3-(isopropylamino)-2,2-dimethyl-3-oxopropoxy)-2-methylquinoline-3-carboxylic acid], the “Metabolism (Phase I biotransformations)” value ([1]; 10 µM, 60 min, 37 °C, NADPH) is reported as “not metabolized; also recorded: No Phase I biotransformations”, the “Level above which no metabolism was observed” value ([1]; 60 min incubation) is reported as ≤ 0.1 % of the parent drug and the half-life ([2]; both, Sprague-Dawley [Crl:CD(SD)], iv, 1 mg/kg, apparent plasma half-life (t1/2), range, iv, male and female) is reported as 11.4 to 16.2 min. The half-life ([2]; both, Sprague-Dawley [Crl:CD(SD)], po, plasma elimination half-life (t1/2), range, oral administration) was 42.6 to 83.4 min, the half-life ([2]; both, Sprague-Dawley, iv, 1 mg/kg, t1/2, intravenous) was < 16.2 min and the bioavailability ([2]; both, Sprague-Dawley, po) was 0.53 to 1.19%. For the same molecule, the half-life ([2]; both, Sprague-Dawley, po, t1/2, oral administration) was < 83.4 min, the bioavailability ([2]; female, Sprague-Dawley [Crl:CD(SD)], po, 100 mg/kg) was 0.83% and the clearance ([2]; female, Sprague-Dawley, iv, 1 mg/kg) was 42.5 mL/min/kg. It also gave a Tmax ([2]; female, Sprague-Dawley, iv, 1 mg/kg, iv 1.0 mg/kg, Day 1, F) of 1.8 min, a half-life ([2]; female, Sprague-Dawley, iv, 1 mg/kg, t1/2, iv 1.0 mg/kg, Day 1, F) of 16.2 min and a bioavailability ([2]; female, Sprague-Dawley, po, 10 mg/kg) of 1.19%. The bioavailability ([2]; female, Sprague-Dawley, po, 30 mg/kg) was 0.77%, the AUC0-last/dose ([2]; iv 1.0 mg/kg, Day 1, F) was 411.9 ng·h/mL/mg/kg and the AUC0-last/dose ([2]; iv 1.0 mg/kg, Day 1, M) was 330.6 ng·h/mL/mg/kg. The “Mean plasma clearance as % of hepatic blood flow” value ([2]; iv, females) was 77.3%, the “Mean plasma clearance as % of hepatic blood flow” value ([2]; iv, males) was 93.6% and the clearance ([2]; male, Sprague-Dawley, iv, 1 mg/kg) was 51.5 mL/min/kg. The Tmax ([2]; male, Sprague-Dawley, iv, 1 mg/kg, iv 1.0 mg/kg, Day 1, M) was 1.8 min, the half-life ([2]; male, Sprague-Dawley, iv, 1 mg/kg, t1/2, iv 1.0 mg/kg, Day 1, M) was 11.4 min and the bioavailability ([2]; male, Sprague-Dawley, po, 10 mg/kg) was 0.54%. The bioavailability ([2]; male, Sprague-Dawley, po, 30 mg/kg) was 0.92%, the bioavailability ([2]; male, Sprague-Dawley, po, 100 mg/kg) was 0.53% and the AUC0-last/dose ([2]; oral gavage 10 mg/kg, Day 1, F) was 4.92 ng·h/mL/mg/kg. For the same molecule, the AUC0-last/dose ([2]; oral gavage 10 mg/kg, Day 1, M) was 1.79 ng·h/mL/mg/kg, the AUC0-last/dose ([2]; oral gavage 10 mg/kg, Day 7, F) was 5.89 ng·h/mL/mg/kg and the AUC0-last/dose ([2]; oral gavage 10 mg/kg, Day 7, M) was 4.81 ng·h/mL/mg/kg. For the same molecule, the AUC0-last/dose ([2]; oral gavage 30 mg/kg, Day 1, F) was 3.17 ng·h/mL/mg/kg, the AUC0-last/dose ([2]; oral gavage 30 mg/kg, Day 1, M) was 3.03 ng·h/mL/mg/kg and the AUC0-last/dose ([2]; oral gavage 30 mg/kg, Day 7, F) was 3.56 ng·h/mL/mg/kg. The AUC0-last/dose ([2]; oral gavage 30 mg/kg, Day 7, M) was 2.87 ng·h/mL/mg/kg, the AUC0-last/dose ([2]; oral gavage 100 mg/kg, Day 1, F) was 3.41 ng·h/mL/mg/kg and the AUC0-last/dose ([2]; oral gavage 100 mg/kg, Day 1, M) was 1.76 ng·h/mL/mg/kg. For the same molecule, the AUC0-last/dose ([2]; oral gavage 100 mg/kg, Day 7, F) was 2.79 ng·h/mL/mg/kg, the AUC0-last/dose ([2]; oral gavage 100 mg/kg, Day 7, M) was 1.85 ng·h/mL/mg/kg and the Accumulation in plasma ([2]; repeated oral dosing for 7 consecutive days) was “No significant accumulation”. For the same molecule, the “Oxidative metabolites (M + 16) in fecal samples” value [3] was “not detectable”, the “Oxidative metabolites (M + 16) in urine” value [3] was “trace amounts” and the “Mutagenicity, result” value [4] was “not mutagenic”. The “Reverse mutation (in vitro), result” value [5] was “Negative”, the “Chromosome aberration (in vitro), result” value [6] was “Negative” and the Findings (Sprague-Dawley rats; 10, 30, 100 mg/kg/day food ad-mix) was “No test-article related findings”. For the same molecule, the NOEL (Sprague-Dawley rats; food ad-mix, male and female rats, highest dose tested) was 100 mg/kg/day, the Findings [7] was “No maternal toxicity or effects on intrauterine growth and survival up to 1000 mg/kg/day” and the “Corpora Lutea, Mean” value ([8]; 250 mg/kg/d) was 16.3. The “Corpora Lutea, Total” value ([8]; 250 mg/kg/d) was 407, the “Dead fetuses, Mean” value ([8]; 250 mg/kg/d) was 0 and the “Dead fetuses, Total” value ([8]; 250 mg/kg/d) was 0. For the same molecule, the “Fetal Wt., Mean” value ([8]; 250 mg/kg/d) was 5.5 g, the “Fetuses Sex F, Mean” value ([8]; 250 mg/kg/d) was 6.8 and the “Fetuses Sex F, Total” value ([8]; 250 mg/kg/d) was 169. For the same molecule, the “Fetuses Sex M, Mean” value ([8]; 250 mg/kg/d) was 7.6, the “Fetuses Sex M, Total” value ([8]; 250 mg/kg/d) was 189 and the “Implant. sites, Mean” value ([8]; 250 mg/kg/d) was 15.3. The “Implant. sites, Total” value ([8]; 250 mg/kg/d) was 382, the “Post-implant. loss, Mean” value ([8]; 250 mg/kg/d) was 1.0 and the “Post-implant. loss, Total” value ([8]; 250 mg/kg/d) was 24. For the same molecule, the “Pre-implant. loss, Mean” value ([8]; 250 mg/kg/d) was 1.0, the “Pre-implant. loss, Total” value ([8]; 250 mg/kg/d) was 25 and the “Resorptions Early, Mean” value ([8]; 250 mg/kg/d) was 1.0. For the same molecule, the “Resorptions Early, Total” value ([8]; 250 mg/kg/d) was 24, the “Resorptions Late, Mean” value ([8]; 250 mg/kg/d) was 0 and the “Resorptions Late, Total” value ([8]; 250 mg/kg/d) was 0. For the same molecule, the “Viable fetuses, Mean” value ([8]; 250 mg/kg/d) was 14.3, the “Viable fetuses, Total” value ([8]; 250 mg/kg/d) was 358 and the “Malformations, fetuses (litters)” value ([8]; 250 mg/kg/day) was 1(1). For the same molecule, the “Corpora Lutea, Mean” value ([8]; 500 mg/kg/d) was 16.8, the “Corpora Lutea, Total” value ([8]; 500 mg/kg/d) was 421 and the “Dead fetuses, Mean” value ([8]; 500 mg/kg/d) was 0. For the same molecule, the “Dead fetuses, Total” value ([8]; 500 mg/kg/d) was 0, the “Fetal Wt., Mean” value ([8]; 500 mg/kg/d) was 5.4 g and the “Fetuses Sex F, Mean” value ([8]; 500 mg/kg/d) was 7.4. The “Fetuses Sex F, Total” value ([8]; 500 mg/kg/d) was 184, the “Fetuses Sex M, Mean” value ([8]; 500 mg/kg/d) was 7.1 and the “Fetuses Sex M, Total” value ([8]; 500 mg/kg/d) was 177. For the same molecule, the “Implant. sites, Mean” value ([8]; 500 mg/kg/d) was 15.3, the “Implant. sites, Total” value ([8]; 500 mg/kg/d) was 383 and the “Post-implant. loss, Mean” value ([8]; 500 mg/kg/d) was 0.9. The “Post-implant. loss, Total” value ([8]; 500 mg/kg/d) was 22, the “Pre-implant. loss, Mean” value ([8]; 500 mg/kg/d) was 1.5 and the “Pre-implant. loss, Total” value ([8]; 500 mg/kg/d) was 38. The “Resorptions Early, Mean” value ([8]; 500 mg/kg/d) was 0.5, the “Resorptions Early, Total” value ([8]; 500 mg/kg/d) was 12 and the “Resorptions Late, Mean” value ([8]; 500 mg/kg/d) was 0.4. The “Resorptions Late, Total” value ([8]; 500 mg/kg/d) was 10, the “Viable fetuses, Mean” value ([8]; 500 mg/kg/d) was 14.4 and the “Viable fetuses, Total” value ([8]; 500 mg/kg/d) was 361. For the same molecule, the “Malformations, fetuses (litters)” value ([8]; 500 mg/kg/day) was 1(1), the “Corpora Lutea, Mean” value ([8]; 1000 mg/kg/d) was 16.5 and the “Corpora Lutea, Total” value ([8]; 1000 mg/kg/d) was 413. For the same molecule, the “Dead fetuses, Mean” value ([8]; 1000 mg/kg/d) was 0, the “Dead fetuses, Total” value ([8]; 1000 mg/kg/d) was 0 and the “Fetal Wt., Mean” value ([8]; 1000 mg/kg/d) was 5.6 g. For the same molecule, the “Fetuses Sex F, Mean” value ([8]; 1000 mg/kg/d) was 7.8, the “Fetuses Sex F, Total” value ([8]; 1000 mg/kg/d) was 194 and the “Fetuses Sex M, Mean” value ([8]; 1000 mg/kg/d) was 7.2. For the same molecule, the “Fetuses Sex M, Total” value ([8]; 1000 mg/kg/d) was 181, the “Implant. sites, Mean” value ([8]; 1000 mg/kg/d) was 15.7 and the “Implant. sites, Total” value ([8]; 1000 mg/kg/d) was 393. The “Post-implant. loss, Mean” value ([8]; 1000 mg/kg/d) was 0.7, the “Post-implant. loss, Total” value ([8]; 1000 mg/kg/d) was 18 and the “Pre-implant. loss, Mean” value ([8]; 1000 mg/kg/d) was 0.80. For the same molecule, the “Pre-implant. loss, Total” value ([8]; 1000 mg/kg/d) was 20, the “Resorptions Early, Mean” value ([8]; 1000 mg/kg/d) was 0.7 and the “Resorptions Early, Total” value ([8]; 1000 mg/kg/d) was 18. For the same molecule, the “Resorptions Late, Mean” value ([8]; 1000 mg/kg/d) was 0, the “Resorptions Late, Total” value ([8]; 1000 mg/kg/d) was 0 and the “Viable fetuses, Mean” value ([8]; 1000 mg/kg/d) was 15.0. The “Viable fetuses, Total” value ([8]; 1000 mg/kg/d) was 375 and the “Malformations, fetuses (litters)” value ([8]; 1000 mg/kg/day) was 3(3).
